ChEMBL document CHEMBL3112476, “Inhibition of IκB kinase-β and IκB kinase-α by heterocyclic adamantyl arotinoids” (Bioorg Med Chem, 2014)

Key:
[1] = target: T1, Inhibitor of nuclear factor kappa-B kinase subunit beta (Homo sapiens) (UniProt O14920); experiment: Inhibition of recombinant IKKbeta (unknown origin) using ulight-IkappaomegaBalpha as substrate at 20 uM after 1 hr by LANCE ultra TR-FRET assay relative to control
T1 sequence (whole entry): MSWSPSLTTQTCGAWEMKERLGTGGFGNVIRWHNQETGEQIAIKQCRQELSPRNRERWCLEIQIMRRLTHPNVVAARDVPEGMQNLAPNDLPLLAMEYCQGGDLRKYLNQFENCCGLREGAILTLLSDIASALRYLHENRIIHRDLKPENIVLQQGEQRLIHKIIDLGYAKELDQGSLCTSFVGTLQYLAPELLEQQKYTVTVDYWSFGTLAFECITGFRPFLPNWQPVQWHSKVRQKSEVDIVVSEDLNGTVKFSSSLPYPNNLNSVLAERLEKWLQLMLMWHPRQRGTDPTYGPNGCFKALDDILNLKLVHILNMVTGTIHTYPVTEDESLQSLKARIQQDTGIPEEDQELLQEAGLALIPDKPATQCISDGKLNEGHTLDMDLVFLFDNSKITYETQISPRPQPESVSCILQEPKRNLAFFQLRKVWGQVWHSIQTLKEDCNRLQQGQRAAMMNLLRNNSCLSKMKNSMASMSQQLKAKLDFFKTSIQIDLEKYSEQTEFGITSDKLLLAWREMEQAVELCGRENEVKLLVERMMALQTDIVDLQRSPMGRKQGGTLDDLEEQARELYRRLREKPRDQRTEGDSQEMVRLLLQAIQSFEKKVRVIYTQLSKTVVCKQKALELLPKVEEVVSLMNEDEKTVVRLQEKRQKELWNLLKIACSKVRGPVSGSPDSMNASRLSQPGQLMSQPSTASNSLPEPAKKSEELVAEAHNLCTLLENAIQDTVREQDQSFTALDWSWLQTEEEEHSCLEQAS

[2] = target: T2, Retinoic acid receptor alpha (Homo sapiens) (UniProt P10276); experiment: Antagonist activity at Gal4-fused RARalpha (unknown origin) transfected in HEK293 cells assessed as ATRA-induced transcriptional activity at 4 uM by luciferase/beta-galactosidase reporter gene assay relative to ATRA-treated control; type: cell-based; design: scale not given: the % may be the effect or the level left
T2 sequence (whole entry): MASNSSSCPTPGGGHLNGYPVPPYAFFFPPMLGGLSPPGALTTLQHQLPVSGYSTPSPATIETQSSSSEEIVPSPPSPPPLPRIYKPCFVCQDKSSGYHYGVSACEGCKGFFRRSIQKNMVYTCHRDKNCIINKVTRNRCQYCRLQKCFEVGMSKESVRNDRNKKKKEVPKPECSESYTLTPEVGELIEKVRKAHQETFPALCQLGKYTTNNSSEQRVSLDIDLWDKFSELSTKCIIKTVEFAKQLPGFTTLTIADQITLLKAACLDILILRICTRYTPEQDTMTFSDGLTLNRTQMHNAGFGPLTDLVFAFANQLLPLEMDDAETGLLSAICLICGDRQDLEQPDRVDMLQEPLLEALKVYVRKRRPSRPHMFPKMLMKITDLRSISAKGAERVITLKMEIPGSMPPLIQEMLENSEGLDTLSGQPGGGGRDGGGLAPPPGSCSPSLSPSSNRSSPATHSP
In short: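 Same Gal4-RARα HEK-293 UAS-luciferase system, stimulated with 0.1 µM atRA alone or with 4 µM compound (40-fold molar excess); 1 µM UVI2024 served as control antagonist. Background-subtracted luciferase was normalized to β-galactosidase and given as percent of atRA-stimulated cells. Data: 2–3 experiments, triplicate.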

Jurkat = experiment: Induction of apoptosis in human Jurkat cells assessed as activation of DEVDase at 5 uM after 4 hrs by fluorometric assay relative to control; type: functional
In short: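 Jurkat cells (20,000/well, 0.5% FBS RPMI) were treated 4 h with 5 µM compound and lysed 15 min in PIPES pH 7 buffer with NP-40, cytochalasin B and protease inhibitors. An equal volume of 2× caspase buffer containing 100 µM Ac-DEVD-AFC was added. AFC fluorescence (ex 390/em 510 nm) was read every 2 min for 1 h at 37 °C; the linear slope was taken as activity, expressed as fold over DMSO control. Data: 2 experiments, triplicate.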

[3] = Cytotoxicity against human Jurkat T cells assessed as cell viability at 4 uM after 24 hrs by CellTiter-Glo assay relative to control; type: functional; settings: read-out: Activity
In short: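 Jurkat cells in 0.5% FBS RPMI were exposed to 4 µM compound or 0.1% DMSO for 24 h. Viability was read as ATP by CellTiter-Glo luminescence and expressed as percent of solvent control; below 60% counted as cell killing. Data: three experiments, triplicate.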

[4] = target: T3, Inhibitor of nuclear factor kappa-B kinase subunit epsilon (Homo sapiens) (UniProt Q14164); experiment: Inhibition of recombinant IKKepsilon (unknown origin) using ulight-rpS6 as substrate at 20 uM after 2 hrs by LANCE ultra TR-FRET assay relative to control
T3 sequence (whole entry): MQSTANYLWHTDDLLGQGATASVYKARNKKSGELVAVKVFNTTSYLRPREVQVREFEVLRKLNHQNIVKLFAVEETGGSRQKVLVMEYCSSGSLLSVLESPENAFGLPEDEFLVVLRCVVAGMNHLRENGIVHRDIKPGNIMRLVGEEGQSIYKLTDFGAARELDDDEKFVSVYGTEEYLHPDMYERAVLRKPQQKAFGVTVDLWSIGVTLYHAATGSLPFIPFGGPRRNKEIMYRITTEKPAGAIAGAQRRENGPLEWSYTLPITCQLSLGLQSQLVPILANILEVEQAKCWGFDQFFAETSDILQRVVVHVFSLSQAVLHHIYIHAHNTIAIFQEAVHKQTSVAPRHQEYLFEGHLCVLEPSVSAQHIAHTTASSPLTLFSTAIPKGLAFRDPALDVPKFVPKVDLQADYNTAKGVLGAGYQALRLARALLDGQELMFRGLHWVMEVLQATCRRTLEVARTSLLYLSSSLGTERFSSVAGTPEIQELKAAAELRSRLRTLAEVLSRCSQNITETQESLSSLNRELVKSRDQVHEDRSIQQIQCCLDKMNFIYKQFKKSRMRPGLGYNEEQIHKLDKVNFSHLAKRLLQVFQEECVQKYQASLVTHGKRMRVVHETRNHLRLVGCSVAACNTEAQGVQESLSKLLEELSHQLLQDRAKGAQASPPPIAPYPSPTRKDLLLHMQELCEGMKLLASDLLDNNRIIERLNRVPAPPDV

SMILES | inhibition [1] | Activity [2] | fold change (FC) (Jurkat) | viability at 4 µM [3] | inhibition [4]
COCCOCOc1ccc(-c2ncc(-c3ccc(C(=O)O)cc3)s2)cc1C12CC3CC(CC(C3)C1)C2 | 89.3% | 92.4% | 9.8 | 74.5% | 25.3%
COc1nc(/C=C/C(=O)O)cnc1-c1cc(C23CC4CC(CC(C4)C2)C3)c(O)cc1C | 7.3% | 89% | 2.6 | 70.9% | 6.7%
O=C(O)c1ccc(-c2cnc(-c3ccc(O)c(C45CC6CC(CC(C6)C4)C5)c3)s2)cc1 | 94.1% | 66.2% | 81.4 | 6% | 11.6%
COCCOCOc1cc(C)c(-c2ccc(/C=C/C(=O)O)cc2Cl)cc1C12CC3CC(CC(C3)C1)C2 | 4.3% | 61.5% | 1.3 | 83.7% | 2.9%
COCCOCOc1ccc(-c2ncc(/C=C/C(=O)O)s2)cc1C12CC3CC(CC(C3)C1)C2 | 1.9% | 94.2% | 0.6 | 103% | 14.3%
Cc1cc(O)c(C23CC4CC(CC(C4)C2)C3)cc1-c1ncc(/C=C/C(=O)O)s1 | 26.2% | 87.3% | 1.5 | 92.3% | 0%
COc1nc(-c2ccc(C(=O)O)cc2)cnc1-c1ccc(O)c(C23CC4CC(CC(C4)C2)C3)c1 | 83.9% | 95.4% | 42.6 | 14.9% | 26.1%
COCCOCOc1cc(C)c(-c2ccc(CC(=O)O)cc2Cl)cc1C12CC3CC(CC(C3)C1)C2 | 39.8% | 74.1% | 2.6 | 86.8% | 0%
Cc1cc(O)c(C23CC4CC(CC(C4)C2)C3)cc1-c1ncc(-c2ccc(C(=O)O)cc2)s1 | 95% | 33.2% | 12.1 | 39% | 0%
Cc1cc(O)c(C23CC4CC(CC(C4)C2)C3)cc1-c1ccc2cc(C(=O)O)ccc2c1Cl | 96.4% | 90% | 55.8 | 7.7% | 41.5%
COCCOCOc1cc(C)c(-c2ncc(-c3ccc(C(=O)O)cc3)s2)cc1C12CC3CC(CC(C3)C1)C2 | 87.7% | 61.6% | 4.9 | 59.5% | 17%
Cc1cc(O)c(C23CC4CC(CC(C4)C2)C3)cc1-c1ccc(/C=C/C(=O)O)cc1Cl | 4.9% | 67.1% | 0.8 | 34.1% | 11.9%
COCCOCOc1ccc(-c2ncc(/C=C/C(=O)O)nc2OC)cc1C12CC3CC(CC(C3)C1)C2 | 1.6% | 78.7% | 0.2 | 94.9% | 9.4%
CC(=O)NCCCOc1cc(/C=C/C(=O)O)ccc1-c1cc(C23CC4CC(CC(C4)C2)C3)c(O)cc1C | 0% | 70% | 6.3 | 28% | 5.2%
COCCOCOc1cc(C)c(-c2ccc3cc(C(=O)O)ccc3c2Cl)cc1C12CC3CC(CC(C3)C1)C2 | 79.2% | 82.7% | 12.4 | 33.1% | 13.7%
O=C(O)/C=C/c1cnc(-c2ccc(O)c(C34CC5CC(CC(C5)C3)C4)c2)s1 | 5% | 92.4% | 0.6 | 92.9% | 0%
COCCOCOc1cc(C)c(-c2ncc(/C=C/C(=O)O)nc2OC)cc1C12CC3CC(CC(C3)C1)C2 | 3.8% | 99.5% | 0.3 | 96.5% | 5.9%
COCCOCOc1ccc(-c2ncc(-c3ccc(C(=O)O)cc3)nc2OC)cc1C12CC3CC(CC(C3)C1)C2 | 25.4% | 109% | 2.5 | 91.4% | 18.8%
Cc1cc(O)c(C23CC4CC(CC(C4)C2)C3)cc1-c1ccc(CC(=O)O)cc1Cl | 4.9% | 79.7% | 1.8 | 45.8% | 8.5%
COCCOCOc1cc(C)c(-c2ncc(/C=C/C(=O)O)s2)cc1C12CC3CC(CC(C3)C1)C2 | 12.2% | 75.3% | 1.6 | 96.1% | 11.1%
COc1nc(/C=C/C(=O)O)cnc1-c1ccc(O)c(C23CC4CC(CC(C4)C2)C3)c1 | 8.2% | 93.2% | 3.1 | 60.9% | 7.8%
